Experimental data collected from several papers.
Target: Casein kinase I isoform epsilon (CSNK1E, Homo sapiens, UniProt P49674)

The remaining binding of `Cc1cnn2ncc(-c3ccnc(N(C)C)n3)c2c1` is reported as 60% (binding; 1 µM).
With `CC(=O)C1=C(C)N(c2cccc(C(F)(F)F)c2)C(=O)N[C@@H]1c1ccc(C#N)nc1` the remaining binding was 100% (cell-free assay, competition with immobilised ligand; 1 µM).
For `Cc1cnc(Nc2ccc(C(=O)N3CCC(N4CCCC4)CC3)cc2)nc1-c1cc2ccccc2s1`, the remaining binding was 100% (binding, competition with immobilised ligand; 1 µM).
With `O=C(NCc1ncc(C(F)(F)F)cc1Cl)c1ccc2c(c1)C1(CCS(=O)(=O)CC1)[C@H](C1CC1)N2S(=O)(=O)c1ccc(F)cc1` the remaining binding was 100% (cell-free assay, competition with immobilised ligand; 1 µM).
For `C[C@@H](c1ccc(-n2cnc3c(N)ncnc32)cc1)N1CCc2nn(C)c(Cc3ccccc3)c2C1=O`, the remaining binding was 83% (binding, competition with immobilised ligand; 0.1 µM).
`C[C@@H]1CN(c2cc(-c3n[nH]c4ccc(OC5(C)CC5)cc34)ncn2)C[C@H](C)O1` has a remaining binding of 100% (cell-free assay, competition with immobilised ligand; 0.1 µM).
`CN(C)c1ncc(F)c(-c2cnn3ncccc23)n1` has a remaining binding of 100% (binding; 1 µM).
For `O=C(c1ccc(Nc2ncc(Cl)c(-c3cc4ccccc4s3)n2)cc1)N1CCC(N2CCCC2)CC1`, the remaining binding was 100% (binding, competition with immobilised ligand; 1 µM).
For `Cc1cc(NC(=O)c2cccc(S(F)(F)(F)(F)F)c2)cc(-n2ccn3nc(-c4cccnc4)cc23)c1`, the remaining binding was 75.7% (cell-free assay, competition with immobilised ligand; 1 µM).
The remaining binding of `Nc1ncc2c(n1)-c1c([nH]c3ccc(C#CC4CC4)cc13)CCCC2` is reported as 100% (binding, competition with immobilised ligand; 1 µM).
`CNC(=O)[C@@H]1CC[C@@H](n2c(-c3ccc4cnccc4c3)nc3ccc(C(=O)NCc4cccc(C(N)=O)c4)cc32)C1` gave a remaining binding of 100% (binding, competition with immobilised ligand; 1 µM).
The remaining binding of `COc1ccnn2ncc(-c3ccnc(N(C)C)n3)c12` is reported as 75% (binding; 1 µM).
With `CNCc1ccccc1-c1csc([C@@H](C)Nc2nc(C)nc3cc(OC)c(OC)cc23)c1` the remaining binding was 99% (cell-free assay, competition with immobilised ligand; 1 µM).
For `O=C(Nc1c[nH]nc1C(=O)NC1CCNCC1)c1cc(F)cc(F)c1`, the remaining binding was 73% (binding, competition with immobilised ligand; 1 µM).
With `CC1CCCN1c1nccc(-c2cnn3ncccc23)n1` (stereo not shown) the remaining binding was 100% (binding; 1 µM).
`FC(F)(F)Oc1cccc(-c2cnc3ccc(-c4ccncc4)nn23)c1` has a remaining binding of 12% (cell-free assay, competition with immobilised ligand; 5 µM).
For `C[C@H]1CCN(c2nccc(-c3cnn4ncccc34)n2)C1`, the remaining binding was 49% (binding; 1 µM).
`CC(=O)N1CCC(c2ccc(C(=O)NC3=NCCN3)cc2C(F)(F)F)CC1` has a remaining binding of 100% (cell-free assay, competition with immobilised ligand; 1 µM).
The remaining binding of `CN(c1nccc(-c2cnn3ncccc23)n1)C1CC1` is reported as 100% (binding; 1 µM).
`COc1ncc2cc3ccccc3nc2c1C#N` gave a remaining binding of 86% (cell-free assay, competition with immobilised ligand; 5 µM).
For `O=C(c1ccc(Nc2nccc(-c3cc4ccccc4s3)n2)cc1)N1CCC(N2CCCC2)CC1`, the remaining binding was 100% (binding, competition with immobilised ligand; 1 µM).
`N[C@H]1CCN(c2nccc(-c3cnn4ncccc34)n2)C1` has a remaining binding of 47% (binding; 1 µM).
